Measurements taken from ChEMBL document CHEMBL1121478, “Potential prophylactic antitumor activity of retinylidene 1,3-diketones” (1980).
Activity calls are given as the source filed them. The calls are words filed in the database; no cut-off is given here.

Legend:
Cricetinae gen. sp. [1] = test: Compound is evaluated for its intrinsic ability to control epithelial cell differentiation by retinoids in hamster tracheal organ culture; assay type: functional, Trachea
Method in brief: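 Hamster trachea organ cultures (procedure from earlier reports). Retinoids tested at 10^-8, 10^-9 and 10^-10 M. Potency given as ED50.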

Cricetinae gen. sp. [2] = test: Compound is evaluated for its intrinsic ability to control epithelial cell differentiation by retinoids in hamster tracheal organ culture at 10e-9 M; IA = inactive(3/4) 3 were inactive out of 4; assay type: functional, organism-based; details: Trachea
Cricetinae gen. sp. [3] = test: Compound is evaluated for its intrinsic ability to control epithelial cell differentiation by retinoids in hamster tracheal organ culture at 10e-9 M; IA = inactive(12/16) 12 were inactive out of 16; assay type: functional, organism-based; details: Trachea
Cricetinae gen. sp. [4] = test: Compound is evaluated for its intrinsic ability to control epithelial cell differentiation by retinoids in hamster tracheal organ culture at 10e -8M; IA = inactive( 6 cultures were inactive out of 7); assay type: functional, organism-based; details: Trachea
Cricetinae gen. sp. [5] = test: Compound is evaluated for its intrinsic ability to control epithelial cell differentiation by retinoids in hamster tracheal organ culture at 10e -8M; IA = inactive(16/17) 16 cultures were inactive out of 17; assay type: functional, organism-based; details: Trachea
Cricetinae gen. sp. [6] = test: Compound is evaluated for its intrinsic ability to control epithelial cell differentiation by retinoids in hamster tracheal organ culture at 10e-9 M; IA = inactive(14/16) 14 were inactive out of 16; assay type: functional, organism-based; details: Trachea
Cricetinae gen. sp. [7] = test: Compound is evaluated for its intrinsic ability to control epithelial cell differentiation by retinoids in hamster tracheal organ culture at 10e -9M; IA = inactive(7 cultures were inactive out of 7); assay type: functional, organism-based; details: Trachea
Cricetinae gen. sp. [8] = test: Compound is evaluated for its intrinsic ability to control epithelial cell differentiation by retinoids in hamster tracheal organ culture at 10e-8 M; act = active(4 cultures were active out of 5); assay type: functional, organism-based; details: Trachea
Cricetinae gen. sp. [9] = test: Compound is evaluated for its intrinsic ability to control epithelial cell differentiation by retinoids in hamster tracheal organ culture at 10e-8 M; IA = inactive(9/12) 9 were inactive out of 12; assay type: functional, organism-based; details: Trachea
Cricetinae gen. sp. [10] = test: Compound is evaluated for its intrinsic ability to control epithelial cell differentiation by retinoids in hamster tracheal organ culture at 10e -10M; IA = inactive(9/12) 9 were inactive out of 12; assay type: functional, organism-based; details: Trachea
Cricetinae gen. sp. [11] = test: Compound is evaluated for its intrinsic ability to control epithelial cell differentiation by retinoids in hamster tracheal organ culture at 10e -9M; IA =inactive(8/15) 8 were inactive out of 15; assay type: functional, organism-based; details: Trachea

Compound	TOC ED50 (Cricetinae gen. sp. [1]) [pM]	also measured
CC(=O)C(=C/C=C(C)/C=C/C=C(C)/C=C/C1=C(C)CCCC1(C)C)C(C)=O	1800	
CC1=C(/C=C/C(C)=C/C=C/C(C)=C/C=C2C(=O)CCCC2=O)C(C)(C)CCC1	110	
CC1=C(/C=C/C(C)=C/C=C/C(C)=C/C=C2C(=O)C=CC2=O)C(C)(C)CCC1		TOC ED50 (Cricetinae gen. sp. [2]): inactive
CC1=C(/C=C/C(C)=C/C=C/C(C)=C/C=C2C(=O)CCCCCCCCCCCC2=O)C(C)(C)CCC1		TOC ED50 (Cricetinae gen. sp. [3]): inactive
CC1=C(/C=C/C(C)=C/C=C/C(C)=C/C=C2C(=O)CC(C)CC2=O)C(C)(C)CCC1 (configuration not stated)	800	
CC1=C(/C=C/C(C)=C/C=C/C(C)=C/C=C2C(=O)CCCCC2=O)C(C)(C)CCC1	380	
CCCC(=O)C(=C/C=C(C)/C=C/C=C(C)/C=C/C1=C(C)CCCC1(C)C)C(=O)CCC		TOC ED50 (Cricetinae gen. sp. [4]): inactive
CC1=C(/C=C/C(C)=C/C=C/C(C)=C/C=C2C(=O)CCC2=O)C(C)(C)CCC1		TOC ED50 (Cricetinae gen. sp. [5]): inactive
CC1=C(/C=C/C(C)=C/C=C/C(C)=C/C=C2C(=O)CC(c3ccc(C(F)(F)F)cc3)CC2=O)C(C)(C)CCC1 (configuration not stated)	100	
COc1ccc(C2CC(=O)C(=C/C=C(C)/C=C/C=C(C)/C=C/C3=C(C)CCCC3(C)C)C(=O)C2)cc1 (configuration not stated)	180	
CC1=C(/C=C/C(C)=C/C=C/C(C)=C/C=C2C(=O)CC(C)(C)CC2=O)C(C)(C)CCC1	240	
2-[3,7-Dimethyl-9-(2,6,6-trimethyl-cyclohex-1-enyl)-nona-2,4,6,8-tetraenylidene]-[3]ferrocenophane-1,3-dione		TOC ED50 (Cricetinae gen. sp. [6]): inactive
CCC(=O)C(=C/C=C(C)/C=C/C=C(C)/C=C/C1=C(C)CCCC1(C)C)C(=O)CC		TOC ED50 (Cricetinae gen. sp. [7]): inactive; TOC ED50 (Cricetinae gen. sp. [8]): Active
CC1=C(/C=C/C(C)=C/C=C/C(C)=C/C=C2C(=O)c3ccccc3C2=O)C(C)(C)CCC1		TOC ED50 (Cricetinae gen. sp. [9]): inactive
CC1=C(/C=C/C(C)=C/C=C/C(C)=C/C=C2C(=O)C(C(C)(C)C)CC(C(C)(C)C)C2=O)C(C)(C)CCC1 (configuration not stated)		TOC ED50 (Cricetinae gen. sp. [10]): inactive; TOC ED50 (Cricetinae gen. sp. [11]): inactive
CC1=C(/C=C/C(C)=C/C=C/C(C)=C/C=C2C(=O)CC(c3ccccc3)CC2=O)C(C)(C)CCC1 (configuration not stated)	100	
CC1=C(/C=C/C(C)=C/C=C/C(C)=C/C=C2C(=O)CCCCCCC2=O)C(C)(C)CCC1	240	
CCC1CC(=O)C(=C/C=C(C)/C=C/C=C(C)/C=C/C2=C(C)CCCC2(C)C)C(=O)C1 (configuration not stated)	360	
CC1=C(/C=C/C(C)=C/C=C/C(C)=C/C=C2C(=O)CC(C(C)C)CC2=O)C(C)(C)CCC1 (configuration not stated)	210	
CC1=C(/C=C/C(C)=C/C=C/C(C)=C/C=C2C(=O)CCCCCC2=O)C(C)(C)CCC1	220	
